The values that follow come from ChEMBL document CHEMBL3351319, “Synthesis, biological evaluation and 3D-QSAR study of novel 4,5-dihydro-1H-pyrazole thiazole derivatives as BRAF(V⁶⁰⁰E) inhibitors” (Bioorg Med Chem, 2015).

Experiment [1] is described as follows: Inhibition of full-length GST-tagged mouse BRAF V600E mutant using MEK1 as substrate preincubated for 1 hr. The gist of the method: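 Mouse full-length GST-tagged BRAF V600E (7.5 ng) pre-incubated 1 h at room temperature with compound in assay dilution buffer. Reaction started by adding 200 ng His-tagged full-length human MEK1, 200 µM ATP (0.8 µCi hot ATP) and 30 mM MgCl2, then run 25 min at room temperature. Quenched with LDS buffer and heated 5 min at 70 °C. Products separated on 4-12% gel, which was dried and read on a phosphor screen. No-enzyme and no-inhibitor controls included, triplicate.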

The subject of experiment [2] is MCF7. The experiment in a line: Antiproliferative activity against human MCF7 cells after 48 hrs by MTT assay. The experiment is classed as functional, cell-based. Particulars: MCF7, 48 h. The procedure, abridged: (§1)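 Cells grown to log phase in RPMI 1640 with 10% FBS, seeded at 2 × 10^4 cells/mL and left 24 h at 37 °C, 5% CO2. Compounds added at pre-set concentrations, sorafenib as positive control, 48 h exposure. MTT (2.5 mg/mL in PBS) added for 4 h, then SDS-isobutanol-HCl extraction overnight at 37 °C. OD read at 570 nm. Three replicate wells per concentration, each assay run at least three times.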

Experiment [3] in a line: Antiproliferative activity against human WM266.4 cells after 48 hrs by MTT assay. Particulars: WM 266-4, 48 h. It counts as functional, cell-based. The gist of the method:
as §1
Background: Formazan colour is commonly taken as a measure of viable cells.

Experiment [4] concerns WM 266-4. The experiment in a line: Induction of apoptosis in human WM266.4 cells assessed as necrotic cells at 3 uM after 48 hrs using annexin V-FITC/PI by flow cytometry (reference value: 1.26 %). It counts as functional.
Experiment [5] relates to MCF7. The experiment in a line: Induction of apoptosis in human MCF7 cells assessed as necrotic cells at 3 uM after 48 hrs using annexin V-FITC/PI by flow cytometry (reference value: 0.29 %). The experiment is classed as functional. (In general: A flow cytometer gives signals particle by particle.)
The subject of experiment [6] is MCF7. The experiment in a line: Induction of apoptosis in human MCF7 cells assessed as late apoptotic cells at 3 uM after 48 hrs using annexin V-FITC/PI by flow cytometry (reference value: 5.12 %). It counts as functional.
Experiment [7] relates to WM 266-4. The experiment in a line: Induction of apoptosis in human WM266.4 cells assessed as necrotic cells at 1 uM after 48 hrs using annexin V-FITC/PI by flow cytometry (reference value: 1.26 %). It counts as functional.
Experiment [8] relates to WM 266-4. The experiment in a line: Induction of apoptosis in human WM266.4 cells assessed as early apoptotic cells at 1 uM after 48 hrs using annexin V-FITC/PI by flow cytometry (reference value: 5.79 %). It counts as functional.
The subject of experiment [9] is MCF7. The experiment in a line: Induction of apoptosis in human MCF7 cells assessed as early apoptotic cells at 1 uM after 48 hrs using annexin V-FITC/PI by flow cytometry (reference value: 3.52 %). It counts as functional.
The test system of experiment [10] is WM 266-4. The experiment in a line: Induction of apoptosis in human WM266.4 cells assessed as viable cells at 3 uM after 48 hrs using annexin V-FITC/PI by flow cytometry (reference value: 86.39 %). The experiment is classed as functional. Particulars: WM 266-4, 48 h, read-out: Activity.
In experiment [11] the test system is WM 266-4. The experiment in a line: Induction of apoptosis in human WM266.4 cells assessed as late apoptotic cells at 3 uM after 48 hrs using annexin V-FITC/PI by flow cytometry (reference value: 6.56 %). The experiment is classed as functional.
Experiment [12] deals with MCF7. The experiment in a line: Induction of apoptosis in human MCF7 cells assessed as viable cells at 1 uM after 48 hrs using annexin V-FITC/PI by flow cytometry (reference value: 91.07 %). It counts as functional. As to conditions: MCF7, 48 h, read-out: Activity.
For experiment [13], the system named is MCF7. The experiment in a line: Induction of apoptosis in human MCF7 cells assessed as necrotic cells at 1 uM after 48 hrs using annexin V-FITC/PI by flow cytometry (reference value: 0.29 %). The experiment is classed as functional.
Experiment [14] has as its system MCF7. The experiment in a line: Induction of apoptosis in human MCF7 cells assessed as late apoptotic cells at 1 uM after 48 hrs using annexin V-FITC/PI by flow cytometry (reference value: 5.12 %). It counts as functional.
Experiment [15] deals with MCF7. The experiment in a line: Induction of apoptosis in human MCF7 cells assessed as viable cells at 3 uM after 48 hrs using annexin V-FITC/PI by flow cytometry (reference value: 91.07 %). The experiment is classed as functional. Particulars: MCF7, 48 h, read-out: Activity.
Experiment [16] deals with WM 266-4. The experiment in a line: Induction of apoptosis in human WM266.4 cells assessed as early apoptotic cells at 3 uM after 48 hrs using annexin V-FITC/PI by flow cytometry (reference value: 5.79 %). It counts as functional.
Experiment [17] deals with WM 266-4. The experiment in a line: Induction of apoptosis in human WM266.4 cells assessed as viable cells at 1 uM after 48 hrs using annexin V-FITC/PI by flow cytometry (reference value: 86.39 %). It counts as functional. As to conditions: WM 266-4, 48 h, read-out: Activity.
Experiment [18] relates to MCF7. The experiment in a line: Induction of apoptosis in human MCF7 cells assessed as early apoptotic cells at 3 uM after 48 hrs using annexin V-FITC/PI by flow cytometry (reference value: 3.52 %). It counts as functional.
For experiment [19], the system named is WM 266-4. The experiment in a line: Induction of apoptosis in human WM266.4 cells assessed as late apoptotic cells at 1 uM after 48 hrs using annexin V-FITC/PI by flow cytometry (reference value: 6.56 %). It counts as functional.

Regarding `Fc1ccc(C2=NN(c3nc(-c4ccccc4)cs3)C(c3cccs3)C2)cc1` (centres undefined), the concentration for half-maximal inhibition (IC50) in experiment [1] is 670 nM; in [2], 2340 nM; in [3], 170 nM.

For the molecule `Brc1ccc(C2=NN(c3nc(-c4ccccc4)cs3)C(c3cccs3)C2)cc1` (centres undefined), the values for the IC50 in [1], in experiment [2] and in experiment [3] were 2190 nM, 6790 nM and 1870 nM, respectively.

Take `Cc1ccc(C2=NN(c3nc(-c4ccccc4)cs3)C(c3cccs3)C2)cc1` (centres undefined): the IC50 in experiment [1] came to 3880 nM; in experiment [2], 18600 nM; in experiment [3], 7520 nM.

As for `COc1ccc(C2=NN(c3nc(-c4ccccc4)cs3)C(c3cccs3)C2)cc1` (centres undefined), the IC50 in [1] is 1110 nM; in experiment [2], 9010 nM; in experiment [3] it was 2120 nM.

For `COc1ccc(-c2csc(N3N=C(c4ccc(F)cc4)CC3c3cccs3)n2)cc1` (centres undefined), the values for the 50% inhibitory concentration (IC50) in experiment [1], in experiment [2] and in experiment [3] were 5120 nM, 14200 nM and 4420 nM, respectively.

For `COc1ccc(-c2csc(N3N=C(c4ccc(Br)cc4)CC3c3cccs3)n2)cc1` (centres undefined), the half-maximal inhibitory concentration (IC50) was 80 nM in [1], 680 nM in experiment [2] and 2010 nM in experiment [3].

For `COc1ccc(-c2csc(N3N=C(c4ccc(C)cc4)CC3c3cccs3)n2)cc1` (centres undefined), the IC50 in [1] stood at 110 nM; in [2] it was 4770 nM; in experiment [3], 3770 nM.

As to `COc1ccc(C2=NN(c3nc(-c4ccc(OC)cc4)cs3)C(c3cccs3)C2)cc1` (centres undefined), the 50% inhibitory concentration (IC50) in [1] turned out to be 5230 nM; in [2] it was 16200 nM; in [3], 31600 nM.

Consider `COc1ccc(C2=NN(c3nc(-c4ccc(Br)cc4)cs3)C(c3cccs3)C2)cc1` (centres undefined), for which the figures for the IC50 in [1], in [2] and in experiment [3] were 4010 nM, 21200 nM and 5870 nM, respectively.

As to `COc1ccc(C2=NN(c3nc(-c4ccc(C(F)(F)F)cc4)cs3)C(c3cccs3)C2)cc1` (centres undefined), the IC50 in experiment [1] turned out to be 10900 nM; in experiment [2] it was 45700 nM; in experiment [3], 8110 nM.

As for `Fc1ccc(C2=NN(c3nc(-c4ccc(Br)cc4)cs3)C(c3cccs3)C2)cc1` (centres undefined), the IC50 in experiment [1] was 1860 nM; in experiment [2], 8280 nM; in [3] it was 220 nM.

Turning to `Fc1ccc(C2=NN(c3nc(-c4ccc(C(F)(F)F)cc4)cs3)C(c3cccs3)C2)cc1` (centres undefined), the IC50 came to 1010 nM in [1], 1330 nM in experiment [2] and 5120 nM in experiment [3].

`Cc1ccc(C2=NN(c3nc(-c4ccc(Br)cc4)cs3)C(c3cccs3)C2)cc1` (centres undefined): the IC50 in experiment [1] came to 560 nM; in [2], 2010 nM; in experiment [3], 18400 nM.

In the case of `Cc1ccc(C2=NN(c3nc(-c4ccc(C(F)(F)F)cc4)cs3)C(c3cccs3)C2)cc1` (centres undefined), the IC50 was determined as 6180 nM in [1], 31500 nM in experiment [2] and 2110 nM in experiment [3].

Consider `Brc1ccc(C2=NN(c3nc(-c4ccc(Br)cc4)cs3)C(c3cccs3)C2)cc1` (centres undefined), for which the IC50 in experiment [1] worked out at 8870 nM; in [2], 28300 nM; in [3], 13000 nM.

Consider `FC(F)(F)c1ccc(-c2csc(N3N=C(c4ccc(Br)cc4)CC3c3cccs3)n2)cc1` (centres undefined), for which the half-inhibitory concentration (IC50) is 2090 nM in [1], 7810 nM in [2] and 27400 nM in experiment [3].

For the molecule `Clc1ccc(C2=NN(c3nc(-c4ccc(Br)cc4)cs3)C(c3cccs3)C2)cc1` (centres undefined), the IC50 was 4780 nM in experiment [1], 14700 nM in experiment [2] and 1450 nM in experiment [3].

In the case of `Clc1ccc(C2=NN(c3nc(-c4ccccc4)cs3)C(c3cccs3)C2)cc1` (centres undefined), the IC50 in experiment [1] was found to be 90 nM; in experiment [2], 190 nM; in experiment [3], 2190 nM.

Consider `COc1ccc(-c2csc(N3N=C(c4ccc(Cl)cc4)CC3c3cccs3)n2)cc1` (centres undefined), for which the IC50 amounted to 190 nM in [1], 2480 nM in experiment [2] and 1310 nM in experiment [3].

`FC(F)(F)c1ccc(-c2csc(N3N=C(c4ccc(Cl)cc4)CC3c3cccs3)n2)cc1` (centres undefined): the Activity in experiment [4] is reported as 3.54%; in experiment [5] it was 3.54%; in [6], 33.01%; in experiment [7], 0.09%; in experiment [8], 14.13%; in experiment [9] it was 39.15%. The Activity in experiment [11] was determined as 38.25%; in experiment [13], 1.2%; in experiment [14], 27.25%; in experiment [16], 47.19%; in experiment [18] it was 43.69%; in experiment [19], 17.54%. For the same molecule, the IC50 in experiment [1] was found to be 50 nM; in experiment [2], 160 nM; in experiment [3], 120 nM. Besides, the viability at 3 µM in experiment [10] is 11%; in [15] it was 19.8%. Besides, the viability at 1 µM in experiment [12] amounted to 32.4%; in experiment [17], 68.2%.

Regarding `CNC(=O)c1cc(Oc2ccc(NC(=O)Nc3ccc(Cl)c(C(F)(F)F)c3)cc2)ccn1` [SORAFENIB], the IC50 is 30 nM in experiment [1], 190 nM in experiment [2] and 60 nM in experiment [3].

As usually defined, the IC50 is the concentration at which inhibition is half-maximal. A higher IC50 goes with a need for much substance.
